One series deals with H22. Briefly: Antitumor activity against human H22 cells xenografted in Kunming mouse assessed as reduction in tumor volume at 20 mg/kg, po qd for 10 days. Particulars: 240 h, read-out: INH. For orientation: A xenograft is tissue or cells of one species grown in another, often human tumour cells in immunodeficient mice.
The nature of series [1]: Growth inhibition of human QSG7701 cells at 50 uM after 48 hrs by MTT assay. Particulars: read-out: GI. In a few lines:
(§1)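 QSG-7701 human hepatocytes seeded at 5×10^3 cells/mL in 96-well plates. Compounds were dissolved in DMSO and diluted in RPMI 1640 (final DMSO <0.1%), in triplicate, for 48 h. MTT (5 mg/mL stock) was added for 2 h, and formazan was dissolved in DMSO. OD was read at 570 nm (450 nm reference). IC50 is the concentration giving 50% absorbance reduction versus vehicle control.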

The nature of series [2]: Growth inhibition of human QSG7701 cells after 48 hrs by MTT assay. Particulars: QSG7701, 48 h. In a few lines: as §1
A general note: Tetrazolium assays rely on reduction of a dye to a coloured formazan, in cell work by metabolically active cells.

The test system of series [3] is Mus musculus. Put plainly: Immunostimulatory activity in Kunming mouse xenografted with […] cells assessed as change in spleen mass at 10 mg/kg, po qd for 10 days (reference value: 6.61 +/- 1.84 mg/kg). It is filed as functional.
Series [4] concerns Mus musculus. Briefly: Immunostimulatory activity in Kunming mouse xenografted with […] cells assessed as change in thymus mass at 5 mg/kg, po qd for 10 days (reference value: 1.83 +/- 0.85 mg/kg). It counts as functional.
For series [5], the system named is Mus musculus. Briefly: Immunostimulatory activity in Kunming mouse xenografted with […] cells assessed as change in thymus mass at 10 mg/kg, po qd for 10 days (reference value: 1.83 +/- 0.85 mg/kg). It counts as functional.
Series [6] deals with Mus musculus. Briefly: Toxicity in Kunming mouse xenografted with human H22 cells assessed as change in body weight at 20 mg/kg, po qd for 10 days (reference value: 23.4 +/- 2.8 g). It is filed as organism-based. On the set-up: dose 20 mg/kg, route oral. Particulars: in vivo, 240 h.
Series [7] deals with Mus musculus. Briefly: Immunostimulatory activity in Kunming mouse xenografted with […] cells assessed as change in spleen mass at 5 mg/kg, po qd for 10 days (reference value: 6.61 +/- 1.84 mg/kg). It counts as functional.
A further series relates to H22 (Mus musculus). Briefly: Antitumor activity against mouse H22 cells xenografted in Kunming mouse assessed as reduction in tumor weight at 5 mg/kg, po qd for 10 days. Particulars: 240 h.
Series [8] relates to Mus musculus. Briefly: Toxicity in Kunming mouse xenografted with […] cells assessed as change in body weight at 20 mg/kg, po qd for 10 days (reference value: 24.8 +/- 1.1 g). On the set-up: dose 20 mg/kg, route oral. It is filed as organism-based. The settings on record: in vivo, 240 h.

One may read the IC50 as the midpoint of a concentration-inhibition curve.

Structures are written as SMILES.

With `O=P1(N(CCCl)CCCl)NCCCO1` (configuration not stated) [CYCLOPHOSPHAMIDE ANHYDROUS], in the series on H22, the inhibition in vivo at 20 mg/kg is 72%.

Take `CC(C)=CCC[C@](C)(O)[C@H]1CC[C@]2(C)[C@@H]1[C@H](O)C[C@@H]1[C@@]3(C)CC[C@H](O[C@@H]4O[C@H](CO)[C@@H](O)[C@H](O)[C@H]4O)C(C)(C)[C@@H]3CC[C@]12C` [GINSENOSIDE RH2]: in series [1], the inhibition at 48 h, 50 µM was determined as 83%. In addition, in series [2], the IC50 is 37.3 µM. Also, the Activity with Mus musculus [3] turned out to be 5.35 mg/g; in the series with Mus musculus [4] it was 2.25 mg/g; in the series on Mus musculus [5], 2.09 mg/g; with Mus musculus [6], 23.2 g; in the series on Mus musculus [7], 5.48 mg/g. The inhibition in vivo at 5 mg/kg with H22 (Mus musculus) came to 53%.

Regarding `CCCCCCCC(=O)OC[C@H]1O[C@@H](O[C@H]2CC[C@]3(C)[C@H]4C[C@@H](OC(=O)CCCCCCC)[C@@H]5[C@@H]([C@@](C)(O)CCC=C(C)C)CC[C@@]5(C)[C@]4(C)CC[C@H]3C2(C)C)[C@H](O)[C@@H](O)[C@@H]1O`, in series [1], the inhibition at 48 h, 50 µM was 18%. For the same compound, in [2], the IC50 worked out at 80.5 µM. Besides, the Activity in the series with Mus musculus [3] is given as 6.31 mg/g; with Mus musculus [4] it was 2.15 mg/g; in the series on Mus musculus [5], 3.42 mg/g; in the series on Mus musculus [8], 27.1 g; in the series with Mus musculus [7], 5.27 mg/g. In addition, the inhibition in vivo at 5 mg/kg in the series on H22 (Mus musculus) came out at 52%.

Source of the values: ChEMBL document CHEMBL1944612, “Structural modification of ginsenoside Rh(2) by fatty acid esterification and its detoxification property in antitumor” (Bioorg Med Chem Lett, 2012).
